Assay results reported in paper PMC9530961 (Molecular Therapy. Nucleic Acids, 2022).

Experiments:
CSNK2A1 mRNA [1] = experiment: qPCR gene silencing in CAOV3 cells; format: cell-based; conditions: CAOV3, 80:1 N:P ratio, 48 h
Procedure, shortened: (§1)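 Cells were seeded at 50,000/well and treated with peptide complexes of CSNK2A1-targeting or non-targeting siRNA at increasing N:P ratios in McCoy's 5A/DMEM with 10% FBS. Medium was replaced after a PBS wash at 24 h, for 48 h total. CSNK2A1 mRNA was quantified by TaqMan qRT-PCR with 18S as reference.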

RNase A = target: T1, RNase A (Bos taurus, UniProt P61823); experiment: Protection of siRNA from RNase A degradation, agarose gel electrophoresis; format: in vitro ADME; conditions: complexes with siNT, 5 μg/mL RNase A, 37°C, 1 h, 6% SDS
T1 sequence (P61823 27-150): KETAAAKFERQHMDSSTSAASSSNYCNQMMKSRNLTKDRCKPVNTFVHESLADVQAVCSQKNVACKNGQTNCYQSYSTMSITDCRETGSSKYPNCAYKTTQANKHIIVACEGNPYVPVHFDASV
Procedure, shortened: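 Non-targeting siRNA (10 μM solution) was mixed with each peptide (10 μM solution in RNase-free water) at several N:P ratios and held 20 min at room temperature. Complexes or free siRNA were left untreated or exposed to 5 μg/mL RNase A at 37°C for 1 h, then dissociated with 6% SDS. Samples were run on 2% agarose at 100 V, ethidium bromide-stained and imaged for intact siRNA.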

[2] = system: MCF10a breast epithelial cells; experiment: Cell viability of healthy cells; format: cell-based; conditions: 48 h
CSNK2A1 mRNA [3] = experiment: qPCR gene silencing in OVCAR3 cells; format: cell-based; conditions: 48 h, 10% FBS
Procedure, shortened: as §1

WEADIVADIVWDIVADIVAGGG-(d)RRRRRRRRR [DIV3W]
CSNK2A1 mRNA knockdown, maximum (CSNK2A1 mRNA [1]): 80% | siRNA degradation after incubation with RNase A (RNase A): Minimal degradation | cytotoxic effects on healthy cells [2]: no cytotoxic effects were observed

WEADIVADIVHDIVADIVAGGG-(d)RRRRRRRRR [DIV3H]
CSNK2A1 mRNA silencing efficacy (CSNK2A1 mRNA [3]; OVCAR3, siCSNK2A1 complex at 80:1 versus siNT complex): 72%

WEADIVADIVADIVAGGG-(d)RRRRRRRRR [DIVA3]
CSNK2A1 mRNA silencing efficacy (CSNK2A1 mRNA [3]; OVCAR3, siCSNK2A1 complex at 60:1 versus siNT complex): 47%
